Assay results taken from ChEMBL document CHEMBL3352088, “Novel derivatives of usnic acid effectively inhibiting reproduction of influenza A virus” (Bioorg Med Chem, 2014).

Key:
[1] = Selectivity index, ratio of CTD50 for MDCK cells to ED50 for Influenza A virus (A/California/07/09(H1N1)) pdm09; format: toxicity, cell-based; settings: dog, read-out: Selectivity Index
[2] = Cytotoxicity against MDCK cells assessed reduction in cell viability after 48 hrs by MTT assay; format: cell-based, Canis lupus familiaris; settings: dog, read-out: CTD50
Outline: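 MDCK monolayers were grown in MEM with 5% fetal calf serum and washed with serum-free MEM. Compounds (5 mg/ml DMSO stock) were applied as twofold dilutions, 1000–4 microgram/ml in MEM, for 48 h at 37°C. After PBS washes, MTT (0,5 mg/ml) was added for 60 min at 37°C, 5% CO2. Formazan was dissolved in DMSO and read at 535 nm. CTD50 is the concentration cutting viability 50%.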

SMILES: CC(=O)c1c(O)c(C)c(O)c2c1OC1=Cc3c(c(C)nn3-c3ccccc3)C(=O)[C@@]12C
- selectivity ratio [1]: 12
- CC50 at 48 h [2]: 832 µM

SMILES: CC(=O)c1c(O)c(C)c(O)c2c1OC1=Cc3c(c(C)nn3-c3ccccc3)C(=O)[C@]12C
- selectivity ratio [1]: 10
- CC50 at 48 h [2]: 565 µM

SMILES: CC(=O)c1c(O)c(C)c(O)c2c1OC1=Cc3c(c(C)nn3-c3ccccc3)[C@@H](O)[C@@]12C
- selectivity ratio [1]: 11
- CC50 at 48 h [2]: 26.3 µM

SMILES: CC(=O)c1c(O)c(C)c(O)c2c1OC1=CC(=O)/C(=C(/C)NCC(=O)O)C(=O)[C@@]12C
- selectivity ratio [1]: 6

SMILES: CC(=O)c1c(O)c(C)c(O)c2c1OC1=CC(=O)/C(=C(/C)NCC(=O)O)C(=O)[C@]12C
- selectivity ratio [1]: 14
- CC50 at 48 h [2]: 150 µM

SMILES: CC(=O)c1c(O)c(C)c(O)c2c1OC1=CC(=O)/C(=C(/C)NCCC(=O)O)C(=O)[C@@]12C
- selectivity ratio [1]: 20.3
- CC50 at 48 h [2]: 147 µM

SMILES: CC(=O)c1c(O)c(C)c(O)c2c1OC1=CC(=O)/C(=C(/C)NCCC(=O)O)C(=O)[C@]12C
- selectivity ratio [1]: 10
- CC50 at 48 h [2]: 145 µM

SMILES: CC(=O)C1=C(O)C=C2O[C@]34O[C@@]3(C(C)=O)C(=O)C(C)=C(O)[C@]4(O)[C@@]2(C)C1=O
- selectivity ratio [1]: 22
- CC50 at 48 h [2]: 234 µM

SMILES: CC(=O)c1c(O)c(C)c(O)c2c1OC1=CC(=O)/C(=C(/C)NCCCC(=O)O)C(=O)[C@@]12C
- selectivity ratio [1]: 3.7
- CC50 at 48 h [2]: 130 µM

SMILES: CSCC[C@H](N/C(C)=C1\C(=O)C=C2Oc3c(C(C)=O)c(O)c(C)c(O)c3[C@@]2(C)C1=O)C(=O)O
- selectivity ratio [1]: 5
- CC50 at 48 h [2]: 21.1 µM

SMILES: CC(=O)C1=C(O)C[C@H]2Oc3c(C(C)=O)c(O)c(C)c(O)c3[C@@]2(C)C1=O
- selectivity ratio [1]: 1.8
- CC50 at 48 h [2]: 14.5 µM

SMILES: CC(=O)c1c(O)c(C)c(O)c2c1OC1=CC(=O)/C(=C(/C)N[C@@H](CC(C)C)C(=O)O)C(=O)[C@@]12C
- selectivity ratio [1]: 2
- CC50 at 48 h [2]: 13.1 µM

SMILES: CC(=O)c1c(O)c(C)c(O)c2c1OC1=CC(=O)/C(=C(/C)N[C@H](CC(=O)O)CC(C)C)C(=O)[C@]12C
- selectivity ratio [1]: 5
- CC50 at 48 h [2]: 32.8 µM

SMILES: CC(=O)c1c(O)c(C)c(O)c2c1OC1=CC(=O)/C(=C(/C)NCCCC(=O)O)C(=O)[C@]12C
- selectivity ratio [1]: 3
- CC50 at 48 h [2]: 83.9 µM

SMILES: CC(=O)c1c(O)c(C)c(O)c2c1OC1=Cc3c(c(C)nn3-c3cccc(C(F)(F)F)c3)C(=O)[C@@]12C
- selectivity ratio [1]: 16
- CC50 at 48 h [2]: 1100 µM

SMILES: CC(=O)c1c(O)c(C)c(O)c2c1OC1=Cc3c(c(C)nn3-c3ccccc3)[C@H](O)[C@]12C
- selectivity ratio [1]: 4
- CC50 at 48 h [2]: 47.8 µM

SMILES: COc1c(C)c(O)c(C(=O)/C=C/c2ccccc2)c2c1[C@]1(C)C(=Cc3c(c(C)nn3-c3ccccc3)[C@H]1O)O2
- selectivity ratio [1]: 1.1
- CC50 at 48 h [2]: 36.5 µM

SMILES: COc1c(C)c(O)c(C(=O)/C=C/c2ccc(Cl)cc2)c2c1[C@]1(C)C(=Cc3c(c(C)nn3-c3ccccc3)[C@H]1O)O2
- selectivity ratio [1]: 4.6
- CC50 at 48 h [2]: 253 µM

SMILES: COc1ccccc1/C=C/C(=O)c1c(O)c(C)c(OC)c2c1OC1=Cc3c(c(C)nn3-c3ccccc3)[C@@H](O)[C@@]12C
- selectivity ratio [1]: 11
- CC50 at 48 h [2]: 909 µM

SMILES: COc1ccc(/C=C/C(=O)c2c(O)c(C)c(OC)c3c2OC2=Cc4c(c(C)nn4-c4ccccc4)[C@@H](O)[C@@]23C)cc1OC
- selectivity ratio [1]: 12.5
- CC50 at 48 h [2]: 431 µM

SMILES: COc1cccc(/C=C/C(=O)c2c(O)c(C)c(OC)c3c2OC2=Cc4c(c(C)nn4-c4ccccc4)[C@@H](O)[C@@]23C)c1OC
- selectivity ratio [1]: 17
- CC50 at 48 h [2]: 862 µM

SMILES: COc1ccc(/C=C/C(=O)c2c(O)c(C)c(OC)c3c2OC2=Cc4c(c(C)nn4-c4ccccc4)[C@@H](O)[C@@]23C)c(OC)c1OC
- selectivity ratio [1]: 8.5
- CC50 at 48 h [2]: 279 µM

SMILES: COc1cc(/C=C/C(=O)c2c(O)c(C)c(OC)c3c2OC2=Cc4c(c(C)nn4-c4ccccc4)[C@@H](O)[C@@]23C)cc(OC)c1OC
- selectivity ratio [1]: 12
- CC50 at 48 h [2]: 98.4 µM

SMILES: COc1ccc(OC)c(/C=C/C(=O)c2c(O)c(C)c(OC)c3c2OC2=Cc4c(c(C)nn4-c4ccccc4)[C@@H](O)[C@@]23C)c1
- selectivity ratio [1]: 20
- CC50 at 48 h [2]: 517 µM

SMILES: COc1ccc(/C=C/C(=O)c2c(O)c(C)c(OC)c3c2OC2=Cc4c(c(C)nn4-c4ccccc4)[C@@H](O)[C@@]23C)c(OC)c1
- selectivity ratio [1]: 20
- CC50 at 48 h [2]: 517 µM

SMILES: COc1c(C)c(O)c(C(=O)/C=C/c2ccc(SC)cc2)c2c1[C@]1(C)C(=Cc3c(c(C)nn3-c3ccccc3)[C@H]1O)O2
- selectivity ratio [1]: 10
- CC50 at 48 h [2]: 530 µM

SMILES: COc1cccc(/C=C/C(=O)c2c(O)c(C)c(OC)c3c2OC2=Cc4c(c(C)nn4-c4ccccc4)C(=O)[C@@]23C)c1OC
- selectivity ratio [1]: 4
- CC50 at 48 h [2]: 34.6 µM

SMILES: COc1ccc(-c2cc(-c3c(O)c(C)c(OC)c4c3OC3=Cc5c(c(C)nn5-c5ccccc5)[C@@H](O)[C@@]34C)n[nH]2)cc1
- selectivity ratio [1]: 10
- CC50 at 48 h [2]: 1020 µM

SMILES: COc1c(C)c(O)c(C(=O)/C=C/c2ccccc2)c2c1[C@@]1(C)C(=Cc3c(c(C)nn3-c3ccccc3)[C@@H]1O)O2
- selectivity ratio [1]: 1.7
- CC50 at 48 h [2]: 106 µM

SMILES: COc1c(C)c(O)c(C(=O)/C=C/c2ccc(Cl)cc2)c2c1[C@@]1(C)C(=Cc3c(c(C)nn3-c3ccccc3)[C@@H]1O)O2
- selectivity ratio [1]: 1.5
- CC50 at 48 h [2]: 116 µM

SMILES: COc1ccccc1/C=C/C(=O)c1c(O)c(C)c(OC)c2c1OC1=Cc3c(c(C)nn3-c3ccccc3)[C@H](O)[C@]12C
- selectivity ratio [1]: 14
- CC50 at 48 h [2]: 909 µM

SMILES: COc1cccc(/C=C/C(=O)c2c(O)c(C)c(OC)c3c2OC2=Cc4c(c(C)nn4-c4ccccc4)[C@H](O)[C@]23C)c1OC
- selectivity ratio [1]: 11.3
- CC50 at 48 h [2]: 862 µM

SMILES: CC(=O)C1=C(O)C=C2Oc3c4c(c(C)c(O)c3[C@]2(C)C1=O)OCC4=O
- selectivity ratio [1]: 2
- CC50 at 48 h [2]: 132 µM

SMILES: CC(=O)C1=C(O)C=C2Oc3c4c(c(C)c(O)c3[C@@]2(C)C1=O)OCC4=O
- selectivity ratio [1]: 1.8
- CC50 at 48 h [2]: 117 µM

SMILES: COc1ccccc1/C=C1\Oc2c(C)c(O)c3c(c2C1=O)OC1=CC(O)=C(C(C)=O)C(=O)[C@@]13C
- selectivity ratio [1]: 6.8
- CC50 at 48 h [2]: 32.6 µM

SMILES: CC(=O)C1=C(O)C=C2Oc3c4c(c(C)c(O)c3[C@@]2(C)C1=O)O/C(=C\c1ccc(Br)cc1)C4=O
- selectivity ratio [1]: 8.3
- CC50 at 48 h [2]: 39.4 µM

SMILES: CC(=O)C1=C(O)C=C2Oc3c4c(c(C)c(O)c3[C@@]2(C)C1=O)O/C(=C\c1ccncc1)C4=O
- selectivity ratio [1]: 6.1
- CC50 at 48 h [2]: 46.4 µM

SMILES: CC(=O)C1=C(O)C=C2Oc3c4c(c(C)c(O)c3[C@@]2(C)C1=O)O/C(=C\c1cccnc1)C4=O
- selectivity ratio [1]: 7.7
- CC50 at 48 h [2]: 53.4 µM

SMILES: CC(=O)C1=C(O)C=C2Oc3c(C(=O)CSc4nc5ccccc5s4)c(O)c(C)c(O)c3[C@@]2(C)C1=O
- selectivity ratio [1]: 2
- CC50 at 48 h [2]: 58.9 µM

SMILES: CC(=O)C1=C(O)C=C2Oc3c(C(=O)CSc4nc5ccccc5o4)c(O)c(C)c(O)c3[C@@]2(C)C1=O
- selectivity ratio [1]: 1
- CC50 at 48 h [2]: 2 µM

SMILES: CC(=O)C1=C(O)C=C2Oc3c(C(=O)CSCc4ccccc4)c(O)c(C)c(O)c3[C@@]2(C)C1=O
- selectivity ratio [1]: 3
- CC50 at 48 h [2]: 6.4 µM

SMILES: CC(=O)C1=C(O)C=C2Oc3c(C(=O)CSCc4ccc(C)cc4)c(O)c(C)c(O)c3[C@@]2(C)C1=O
- selectivity ratio [1]: 1
- CC50 at 48 h [2]: 2.1 µM

SMILES: CC(=O)C1=C(O)C=C2Oc3c(C(=O)CSCc4ncccc4C(=O)O)c(O)c(C)c(O)c3[C@@]2(C)C1=O
- selectivity ratio [1]: 3.1
- CC50 at 48 h [2]: 177 µM

SMILES: COc1c(C)c(O)c2c(c1C(=O)CSC1=NCCS1)OC1=CC(O)=C(C(C)=O)C(=O)[C@@]12C
- selectivity ratio [1]: 7.1
- CC50 at 48 h [2]: 105 µM

SMILES: COc1ccc2[nH]c(SCC(=O)c3c(OC)c(C)c(O)c4c3OC3=CC(O)=C(C(C)=O)C(=O)[C@@]34C)nc2c1
- selectivity ratio [1]: 23.1
- CC50 at 48 h [2]: 560 µM

SMILES: COc1c(C)c(O)c2c(c1C(=O)CSc1nc3ccccc3o1)OC1=CC(O)=C(C(C)=O)C(=O)[C@]12C
- selectivity ratio [1]: 7.5
- CC50 at 48 h [2]: 178 µM

SMILES: COc1c(C)c(O)c2c(c1C(=O)CSCCC(=O)O)OC1=CC(O)=C(C(C)=O)C(=O)[C@@]12C
- selectivity ratio [1]: 5.8
- CC50 at 48 h [2]: 938 µM

SMILES: CC(=O)C1=C(O)C=C2Oc3c(C(C)=O)c(OC(F)(Cl)C(F)F)c(C)c(O)c3[C@@]2(C)C1=O (some centres undefined)
- selectivity ratio [1]: 14
- CC50 at 48 h [2]: 100 µM

SMILES: CC(=O)C1=C(O)C=C2Oc3c(C(C)=O)c(OC(=O)c4ccccc4Br)c(C)c(OC(=O)c4ccccc4Br)c3[C@@]2(C)C1=O
- selectivity ratio [1]: 4
- CC50 at 48 h [2]: 31.1 µM

SMILES: CC(=O)C1=C(O)C=C2O[C@@]34O[C@]3(C(C)=O)C(=O)C(C)=C(O)[C@@]4(O)[C@]2(C)C1=O
- selectivity ratio [1]: 5.3
- CC50 at 48 h [2]: 152 µM

SMILES: CC(=O)[C@@]12O[C@@]13OC1=Cc4c(c(C)nn4-c4ccccc4)C(=O)[C@]1(C)[C@@]3(O)C(O)=C(C)C2=O
- selectivity ratio [1]: 5
- CC50 at 48 h [2]: 67 µM

SMILES: COc1c(C)c(O)c(C(C)=O)c2c1[C@]1(C)C(=Cc3c(c(C)nn3-c3ccccc3)CC13CO3)O2 (single isomer, unassigned; (+))
- selectivity ratio [1]: 2.6
- CC50 at 48 h [2]: 681 µM

SMILES: COc1c(C)c(O)c(C(=O)/C=C/c2ccccc2)c2c1[C@]1(C)C(=Cc3c(c(C)nn3-c3ccccc3)CC13CO3)O2 (single isomer, unassigned; (+))
- selectivity ratio [1]: 3.3
- CC50 at 48 h [2]: 18.3 µM

SMILES: CC(=O)C1=C(O)C=C2Oc3c(C(C)=O)c(O)c(C)c(O)c3[C@@]2(C)C1=O [(+)-USNIC ACID]
- selectivity ratio [1]: 8.2
- CC50 at 48 h [2]: 424 µM

SMILES: CC(=O)C1=C(O)C=C2Oc3c(C(C)=O)c(O)c(C)c(O)c3[C@]2(C)C1=O [(-)-USNIC ACID]
- selectivity ratio [1]: 10.2
- CC50 at 48 h [2]: 134 µM
